Measurements: the M2OR odorant receptor database
Positions count from the first letter of the chain named.

Tests used:
Details in all cases: stereoisomer not certain
O56A4 I247V = system: T1, O56A4 I247V
T1 sequence (whole entry): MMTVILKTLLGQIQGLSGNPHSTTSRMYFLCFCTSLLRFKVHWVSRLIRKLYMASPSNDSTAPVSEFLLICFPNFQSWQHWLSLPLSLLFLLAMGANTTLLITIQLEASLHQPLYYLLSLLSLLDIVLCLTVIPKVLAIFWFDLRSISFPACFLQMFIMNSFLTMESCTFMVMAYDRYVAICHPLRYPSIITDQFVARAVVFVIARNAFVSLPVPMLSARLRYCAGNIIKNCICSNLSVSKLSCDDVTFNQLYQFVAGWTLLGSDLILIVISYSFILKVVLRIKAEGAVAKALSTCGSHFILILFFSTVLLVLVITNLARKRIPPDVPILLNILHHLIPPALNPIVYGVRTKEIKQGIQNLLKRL
Method in brief: (§1)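 Each receptor–molecule pair is labelled responsive or non-responsive (inactive) according to whether the original authors judged the measured signal statistically different from baseline. The data were taken from the main text and supplementary material of published papers and checked for typos and inconsistencies. Assay methods differed by source, with transient luciferase assays in mammalian cell lines being common.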

O56A5 V104L = system: T2, O56A5 V104L
T2 sequence (whole entry): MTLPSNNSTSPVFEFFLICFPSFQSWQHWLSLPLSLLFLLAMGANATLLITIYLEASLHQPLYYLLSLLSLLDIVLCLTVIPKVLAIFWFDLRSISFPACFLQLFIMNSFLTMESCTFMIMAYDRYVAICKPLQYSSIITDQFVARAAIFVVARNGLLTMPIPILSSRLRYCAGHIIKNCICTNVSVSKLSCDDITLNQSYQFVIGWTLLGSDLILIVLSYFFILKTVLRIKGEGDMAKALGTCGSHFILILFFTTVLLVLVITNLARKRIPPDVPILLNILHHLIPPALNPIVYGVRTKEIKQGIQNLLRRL
Method in brief: as §1

O56B1 C106R L214F = system: T3, O56B1 C106R L214F
T3 sequence (whole entry): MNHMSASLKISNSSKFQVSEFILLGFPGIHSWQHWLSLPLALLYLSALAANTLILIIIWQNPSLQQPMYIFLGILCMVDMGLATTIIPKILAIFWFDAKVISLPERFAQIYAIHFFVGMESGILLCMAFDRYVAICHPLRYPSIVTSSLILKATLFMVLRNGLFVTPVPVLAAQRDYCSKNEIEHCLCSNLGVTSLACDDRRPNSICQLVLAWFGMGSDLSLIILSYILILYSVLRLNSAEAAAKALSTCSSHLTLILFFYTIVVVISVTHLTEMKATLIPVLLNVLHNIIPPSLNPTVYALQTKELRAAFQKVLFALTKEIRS
Method in brief: as §1

O56B1 L214F = system: T4, O56B1 L214F
T4 sequence (whole entry): T3 sequence (whole entry) with R106C
Method in brief: as §1

O56B4 = system: T5, O56B4
T5 sequence (whole entry): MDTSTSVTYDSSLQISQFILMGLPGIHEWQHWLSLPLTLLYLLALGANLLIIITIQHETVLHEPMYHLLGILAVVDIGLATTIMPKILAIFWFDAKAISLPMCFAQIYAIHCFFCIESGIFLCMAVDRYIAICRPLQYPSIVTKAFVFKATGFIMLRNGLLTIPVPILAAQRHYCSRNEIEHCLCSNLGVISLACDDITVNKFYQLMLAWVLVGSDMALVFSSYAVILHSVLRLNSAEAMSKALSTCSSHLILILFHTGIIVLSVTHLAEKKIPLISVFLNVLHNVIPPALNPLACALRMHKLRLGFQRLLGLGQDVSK
Method in brief: as §1

O5AC2 = system: T6, O5AC2
T6 sequence (whole entry): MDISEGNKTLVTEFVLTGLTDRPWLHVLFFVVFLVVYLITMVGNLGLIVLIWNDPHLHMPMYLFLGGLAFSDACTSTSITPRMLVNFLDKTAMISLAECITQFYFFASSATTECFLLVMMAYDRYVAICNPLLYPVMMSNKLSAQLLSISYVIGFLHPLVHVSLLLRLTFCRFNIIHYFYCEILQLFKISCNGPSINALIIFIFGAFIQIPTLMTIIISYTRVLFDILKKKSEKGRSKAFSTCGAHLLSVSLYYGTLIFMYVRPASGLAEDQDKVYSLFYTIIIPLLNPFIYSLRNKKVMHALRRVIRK
Method in brief: as §1

O5AK2 M92I = system: T7, O5AK2 M92I
T7 sequence (whole entry): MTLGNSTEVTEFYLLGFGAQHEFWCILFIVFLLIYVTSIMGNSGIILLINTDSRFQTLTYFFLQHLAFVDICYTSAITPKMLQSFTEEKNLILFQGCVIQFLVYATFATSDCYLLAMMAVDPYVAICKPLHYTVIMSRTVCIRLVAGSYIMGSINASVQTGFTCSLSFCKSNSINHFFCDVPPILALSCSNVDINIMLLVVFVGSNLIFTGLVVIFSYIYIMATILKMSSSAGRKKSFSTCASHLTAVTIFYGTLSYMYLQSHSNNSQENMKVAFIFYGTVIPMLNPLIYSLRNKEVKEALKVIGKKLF
Method in brief: as §1

O5AN1 C142Y L289F = system: T8, O5AN1 C142Y L289F
T8 sequence (whole entry): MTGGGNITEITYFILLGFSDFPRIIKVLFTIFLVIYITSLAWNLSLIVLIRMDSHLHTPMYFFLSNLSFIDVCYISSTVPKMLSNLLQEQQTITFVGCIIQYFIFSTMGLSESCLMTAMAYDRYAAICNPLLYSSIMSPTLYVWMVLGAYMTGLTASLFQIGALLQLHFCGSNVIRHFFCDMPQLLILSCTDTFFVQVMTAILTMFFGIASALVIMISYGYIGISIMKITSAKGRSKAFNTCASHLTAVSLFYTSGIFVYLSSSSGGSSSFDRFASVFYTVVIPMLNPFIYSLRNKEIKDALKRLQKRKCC
Method in brief: as §1

O5AN1 L289F = system: T9, O5AN1 L289F
T9 sequence (whole entry): T8 sequence (whole entry) with Y142C
Method in brief: as §1

O56A4 = system: T10, O56A4
T10 sequence (whole entry): T1 sequence (whole entry) with V247I
Method in brief: as §1

Measured: odorant receptor agonist call;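 also: active if original authors judged signal statistically different from baseline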

CCCCCCC=CCCC=O
not listed: O56A4
inactive: all other assays above

CCC1OC(C)=C(O)C1=O (centres undefined)
inactive: all assays above

Cc1cnc(C)c(C)n1
inactive: all assays above

CC1=C(O)C(=O)OC1C (centres undefined)
inactive: all assays above

CCCC(S)CCOC(C)=O (centres undefined)
inactive: all assays above

CCC1OC(=O)C(O)=C1C (centres undefined)
inactive: all assays above

CC1=NC(C)C(C)S1 (centres undefined)
inactive: all assays above

CC1=C(O)C(=O)C(C)O1 (centres undefined)
inactive: all assays above
